# From ChEMBL document CHEMBL5316309, “Discovery of BAY-390, a Selective CNS Penetrant Chemical Probe as Transient Receptor Potential Ankyrin 1 (TRPA1) Antagonist” (J Med Chem, 2023)
# Calls of active or inactive are those of the source.
# Key:
# [1] = target: T1, Transient receptor potential cation channel subfamily A member 1 (Homo sapiens, UniProt O75762); assay: Antagonist activity at human wildtype TRPA1 channel expressed in CHO-K1 cells tagged with GCaMP6 by measuring calcium flux measured after […] by FLIPR tetra analysis; type: cell-based
# [2] = target: Transient receptor potential cation channel subfamily A member 1 (Rattus norvegicus, UniProt Q6RI86); assay: Antagonist activity at rat TRPA1 channel expressed in CHO-K1 cells tagged with GCaMP6 by measuring calcium flux measured after 10 mins by FLIPR tetra analysis; type: cell-based
# [3] = Mutagenecity in Salmonella typhimurium by Ames test; type: toxicity; conditions: salmonella sp.
# [4] = Lipophilicity, logD of compound; type: physicochemical; conditions: octanol/water
# Rattus norvegicus [5] = assay: Antiallodynic activity against spinal nerve ligation neuropathic pain Sprague-Dawley rat model assessed as paw withdrawal threshold administered at 30 mg/kg, po bid post SNL surgery; type: functional, organism-based; conditions: time <= 10.0 day, TDE = time-dependent effect
# Summary of the method: (§1)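 Male Sprague Dawley rats, 100–120 g, had spinal nerve ligation under isoflurane. Oral dosing b.i.d. on days 15–24 post surgery in DMSO/Solutol/water 10/40/50 at 5 mL/kg; gabapentin 30 mg/kg q.d. as control. Von Frey up-and-down thresholds, blinded, on both hind paws at day 11 (baseline) and days 15, 18, 21, 24, 2 h after morning dose. Kruskal–Wallis with Dunn versus vehicle.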
# [6] = target: T1, Transient receptor potential cation channel subfamily A member 1; assay: Antagonist activity at human TRPA1 channel expressed in CHO-K1 cells tagged with GCaMP6 by measuring calcium flux measured after 10 mins by FLIPR tetra analysis; type: cell-based
# Rattus norvegicus [7] = assay: Antiallodynic activity against spinal nerve ligation neuropathic pain Sprague-Dawley rat model assessed as reversal of mechanical allodynia administered at 90 mg/kg, po bid measured after 6 days post SNL surgery; type: functional, organism-based; conditions: time 6.0 day
# Plasma [8] = assay: Free plasma concentration in cinnamaldehyde induced nocifensive behaviour Sprague-Dawley rat model at 10 mg/kg, po; type: functional; conditions: time 1 hrs
# Summary of the method: (§2)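 Free plasma level taken 1 h after oral dosing (3, 10, 30 mg/kg) in the rat intraplantar cinnamaldehyde nocifensive model.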
# Plasma [9] = assay: Free plasma concentration in cinnamaldehyde induced nocifensive behaviour Sprague-Dawley rat treated with CFA for 24 hrs followed by compound addition at 3 mg/kg, po measured after 4.5 hrs; type: functional
# Summary of the method: (§3)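 Unbound plasma level taken 4.5 h after oral dosing (3, 10, 30 mg/kg), given 24 h after intraplantar CFA in rats.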
# Plasma [10] = assay: Unbound plasma concentration in spinal nerve ligation neuropathic pain Sprague-Dawley rat model administered at 30 mg/kg, po bid for 10 days from day 15 to day 24 post SNL surgery measured after […] of last dose; type: functional; conditions: time 242.5 hrs
# Rattus norvegicus [11] = assay: Protective activity in cinnamaldehyde induced nocifensive behaviour Sprague-Dawley rat model assessed as reduction in paw licking treated with cinnamaldehyde followed compound addition at 3 to 30 mg/kg, po measured after 1 hr measured by Dunnert's post hoc test; type: functional, organism-based; conditions: dose 3-30 mg/kg
# Summary of the method: (§4)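 Male Sprague Dawley rats, 175–200 g, dosed orally in 10% DMSO/40% Solutol/50% water 1 h before intraplantar injection of 50 μL cinnamaldehyde at 5 mM. Flinch number and licking duration scored blinded for 5 min. One-way ANOVA with Dunnett versus vehicle.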
# [12] = Metabolic stability in rat hepatocytes; type: ADME, cell-based, Hepatocyte
# [13] = Fraction unbound in Sprague-Dawley rat; type: ADME
# Rattus norvegicus [14] = assay: Anti-inflammatory activity in complete Freund's adjuvant induced mechanical hyperalgesia in Sprague-Dawley rat assessed as reduction of mechanical hyperalgesia treated with CFA for 24 hrs followed by compound addition at 30 mg/kg, po measured after 4 hrs by Dunnett's post hoc test; type: functional, organism-based
# Summary of the method: (§5)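 Male Sprague Dawley rats, 175–200 g, given intraplantar CFA in one hind paw. Oral dose once 24 h later in 10% DMSO/40% Solutol/50% water. Paw withdrawal threshold to pressure measured blinded on CFA and contralateral paws before CFA, at 24 h (predrug) and 2 and 4 h postdose. Two-way repeated-measures ANOVA, then Dunnett versus vehicle.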
# [15] = Permeability form apical to basolateral side in human Caco2 cells; type: ADME, cell-based; conditions: caco-2
# Plasma [16] = assay: Free plasma concentration in cinnamaldehyde induced nocifensive behaviour Sprague-Dawley rat treated with CFA for 24 hrs followed by compound addition at 10 mg/kg, po measured after 4.5 hrs; type: functional; summary of the method: as §3
# [17] = Efflux ratio of permeability in human Caco2 cells; type: ADME, cell-based; conditions: caco-2
# Rattus norvegicus [18] = assay: Protective activity in cinnamaldehyde induced nocifensive behaviour Sprague-Dawley rat model assessed as reduction in number of flinches treated with cinnamaldehyde followed compound addition at 3 to 30 mg/kg, po measured after 1 hr measured by Dunnert's post hoc test; type: functional, organism-based; conditions: dose 3-30 mg/kg; summary of the method: as §4
# [19] = Solubility of the compound in PBS buffer at pH 6.5; type: physicochemical
# [20] = Unbound brain concentration in spinal nerve ligation neuropathic pain Sprague-Dawley rat model administered at 90 mg/kg, po bid for 10 days from day 15 to day 24 post SNL surgery measured after 2 to 8 hrs of last dose
# [21] = Fraction unbound in mouse; type: ADME, organism-based; conditions: in vivo
# [22] = Fraction unbound in guniea pig; type: ADME, Cavia porcellus; conditions: guinea pig
# Rattus norvegicus [23] = assay: Antiallodynic activity against spinal nerve ligation neuropathic pain Sprague-Dawley rat model assessed as reversal of mechanical allodynia administered at 30 mg/kg, po bid for 10 days from day 15 to day 24 post SNL surgery; type: functional, organism-based; conditions: time <= 10.0 day; summary of the method: as §1
# Rattus norvegicus [24] = assay: Reversal of complete Freund's adjuvant induced mechanical hyperalgesia in Sprague-Dawley rat assessed as paw withdrawal threshold treated with CFA for 24 hrs followed by compound addition at 3 to 30 mg/kg, po measured after 2 to 4 hrs by Dunnett's post hoc test; type: functional, organism-based; conditions: dose 3-30 mg/kg, time 2-4 hrs; summary of the method: as §5
# Plasma [25] = assay: Unbound plasma concentration in spinal nerve ligation neuropathic pain Sprague-Dawley rat model administered at 90 mg/kg, po bid for 10 days from day 15 to day 24 post SNL surgery measured after […] of last dose; type: functional; conditions: time 242.5 hrs
# [26] = Fraction unbound in human; type: ADME
# Plasma [27] = assay: Free plasma concentration in cinnamaldehyde induced nocifensive behaviour Sprague-Dawley rat model treated at 3 to 30 mg/kg, po for 1 hr followed by cinnamaldehyde addition; type: functional; conditions: dose 3-30 mg/kg; summary of the method: as §2
# [28] = Metabolic stability in rat blood assessed as clearance; type: ADME, tissue-based
# Rattus norvegicus [29] = assay: Anti-inflammatory activity in complete Freund's adjuvant induced mechanical hyperalgesia in Sprague-Dawley rat assessed as reduction of mechanical hyperalgesia treated with CFA for 24 hrs followed by compound addition at 10 to 30 mg/kg, po measured after 2 hrs by Dunnett's post hoc test; type: functional, organism-based; conditions: dose 10-30 mg/kg; summary of the method: as §5
# Plasma [30] = assay: Free plasma concentration in cinnamaldehyde induced nocifensive behaviour Sprague-Dawley rat model treated with cinnamaldehyde followed compound addition at 3 to 30 mg/kg, po measured after 1 hr; type: functional; conditions: dose 3-30 mg/kg; summary of the method: as §2
# [31] = Unbound brain concentration in spinal nerve ligation neuropathic pain Sprague-Dawley rat model administered at 30 mg/kg, po bid for 10 days from day 15 to day 24 post SNL surgery measured after 2 to 8 hrs of last dose
# Plasma [32] = assay: Free plasma concentration in cinnamaldehyde induced nocifensive behaviour Sprague-Dawley rat treated with CFA for 24 hrs followed by compound addition at 30 mg/kg, po measured after 4.5 hrs; type: functional; summary of the method: as §3
# T1 sequence (O75762 whole entry): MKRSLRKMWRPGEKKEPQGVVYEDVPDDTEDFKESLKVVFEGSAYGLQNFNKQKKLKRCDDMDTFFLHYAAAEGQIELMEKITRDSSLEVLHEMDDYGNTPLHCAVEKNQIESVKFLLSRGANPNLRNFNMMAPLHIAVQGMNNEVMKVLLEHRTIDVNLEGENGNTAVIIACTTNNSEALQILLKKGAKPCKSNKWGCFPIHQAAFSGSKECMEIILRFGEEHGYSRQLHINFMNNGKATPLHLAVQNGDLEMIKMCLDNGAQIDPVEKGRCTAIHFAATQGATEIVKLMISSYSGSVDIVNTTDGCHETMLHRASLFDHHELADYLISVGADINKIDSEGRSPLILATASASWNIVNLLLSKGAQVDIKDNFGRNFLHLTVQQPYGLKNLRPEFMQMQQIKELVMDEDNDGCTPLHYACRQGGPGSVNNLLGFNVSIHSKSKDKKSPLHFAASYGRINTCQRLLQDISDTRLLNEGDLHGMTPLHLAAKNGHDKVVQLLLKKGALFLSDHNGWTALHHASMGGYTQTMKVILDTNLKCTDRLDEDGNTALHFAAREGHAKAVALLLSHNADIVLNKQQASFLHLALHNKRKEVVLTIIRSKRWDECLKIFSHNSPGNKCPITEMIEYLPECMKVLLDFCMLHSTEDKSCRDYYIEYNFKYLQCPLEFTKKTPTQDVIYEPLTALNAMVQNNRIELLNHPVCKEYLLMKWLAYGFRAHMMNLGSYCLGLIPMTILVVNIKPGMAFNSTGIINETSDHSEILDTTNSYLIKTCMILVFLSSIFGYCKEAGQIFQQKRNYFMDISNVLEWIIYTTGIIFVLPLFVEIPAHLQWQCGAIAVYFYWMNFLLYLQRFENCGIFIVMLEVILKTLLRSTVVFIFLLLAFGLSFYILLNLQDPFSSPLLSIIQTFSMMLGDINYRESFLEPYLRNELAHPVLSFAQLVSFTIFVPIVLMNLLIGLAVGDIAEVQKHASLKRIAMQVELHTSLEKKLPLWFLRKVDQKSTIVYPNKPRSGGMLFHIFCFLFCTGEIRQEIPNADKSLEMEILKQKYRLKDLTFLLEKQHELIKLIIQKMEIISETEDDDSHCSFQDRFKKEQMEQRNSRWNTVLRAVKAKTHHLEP
# Sequence of Transient receptor potential cation channel subfamily A member 1 (Rattus norvegicus, UniProt Q6RI86) (Q6RI86 whole entry): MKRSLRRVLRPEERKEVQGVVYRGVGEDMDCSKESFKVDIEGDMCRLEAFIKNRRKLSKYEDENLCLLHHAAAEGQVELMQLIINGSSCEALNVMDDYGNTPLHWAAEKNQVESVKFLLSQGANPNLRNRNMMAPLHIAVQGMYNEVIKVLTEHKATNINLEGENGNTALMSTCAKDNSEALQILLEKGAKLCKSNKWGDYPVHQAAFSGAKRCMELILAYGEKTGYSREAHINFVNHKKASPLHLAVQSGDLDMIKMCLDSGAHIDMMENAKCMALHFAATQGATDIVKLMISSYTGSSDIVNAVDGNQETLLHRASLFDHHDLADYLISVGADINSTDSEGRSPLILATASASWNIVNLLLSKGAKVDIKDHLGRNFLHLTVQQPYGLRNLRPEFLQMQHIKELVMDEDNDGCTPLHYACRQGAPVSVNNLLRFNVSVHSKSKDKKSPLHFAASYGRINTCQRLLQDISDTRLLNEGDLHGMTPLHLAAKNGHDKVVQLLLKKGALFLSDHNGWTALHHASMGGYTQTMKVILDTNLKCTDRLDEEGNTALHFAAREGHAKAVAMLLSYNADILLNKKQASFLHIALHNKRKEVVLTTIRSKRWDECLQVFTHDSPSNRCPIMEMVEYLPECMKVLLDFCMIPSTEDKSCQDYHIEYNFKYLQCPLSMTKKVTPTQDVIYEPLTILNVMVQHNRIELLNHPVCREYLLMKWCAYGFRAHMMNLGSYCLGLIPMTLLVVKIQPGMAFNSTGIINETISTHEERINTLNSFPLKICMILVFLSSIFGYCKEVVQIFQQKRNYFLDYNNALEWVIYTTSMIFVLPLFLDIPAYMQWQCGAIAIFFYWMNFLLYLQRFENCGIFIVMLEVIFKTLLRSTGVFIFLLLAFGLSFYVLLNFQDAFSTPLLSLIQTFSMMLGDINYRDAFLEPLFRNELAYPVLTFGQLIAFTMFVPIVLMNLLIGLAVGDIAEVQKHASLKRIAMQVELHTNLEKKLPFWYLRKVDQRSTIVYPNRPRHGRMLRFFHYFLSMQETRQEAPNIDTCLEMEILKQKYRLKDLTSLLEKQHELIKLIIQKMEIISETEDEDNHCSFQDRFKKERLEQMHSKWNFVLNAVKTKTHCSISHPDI
smiles,measurement,setting,value
Cc1cc2[nH]ncc2cc1-c1ccccc1C(F)(F)F,IC50,[1],0.014 µM
COCCCOc1cccc([C@H]2NC(=S)Nc3c2oc2ncccc32)c1,IC50,[1],0.067 µM
Cn1c(=O)c2c(CC(=O)Nc3nc(-c4ccc(F)c(C(F)(F)F)c4F)cs3)csc2n(C)c1=O,IC50,[1],6.8 µM
O[C@]1(C(F)(F)F)CCCC[C@H]1Cc1ccc(Cl)cn1,IC50,[2],> 25 µM
N#Cc1ccc(N[C@@H]2CCCC[C@]2(O)C(F)(F)F)cc1,Activity,[3],Non-Toxic
same,IC50,[2],1.3 µM
O[C@]1(C(F)(F)F)CCCC[C@H]1Nc1ccc(Cl)cc1,Activity,[3],Toxic
same,IC50,[2],0.118 µM
O=C1c2ccc(F)cc2CN1[C@@H]1CCCC[C@]1(O)C(F)(F)F,logD,[4],2.6
CN(c1ccc(F)cc1)[C@@H]1CCCC[C@]1(O)C(F)(F)F,IC50,[2],21 µM
same,logD,[4],3.9
CN([C@@H]1CCCC[C@]1(O)C(F)(F)F)S(=O)(=O)c1ccc(F)cc1,IC50,[2],16 µM
same,logD,[4],3.1
O=C(N[C@@H]1CCCC[C@]1(O)C(F)(F)F)c1ccc(F)cc1,IC50,[2],15 µM
C#CC(CC)(CC)NC(=O)c1cccnc1NC1CC(F)(F)C1,IC50,[1],0.001 µM
N#Cc1cc(C[C@@H]2CCCC[C@]2(O)C(F)(F)F)cs1,IC50,[2],0.62 µM
same,logD,[4],3.2
O[C@]1(C(F)(F)F)CCCC[C@H]1Nc1cccc(F)c1,Activity,[3],Non-Toxic
same,IC50,[2],0.95 µM
O[C@]1(C(F)(F)F)CCCC[C@H]1N1CCc2cc(F)ccc21,IC50,[2],10 µM
same,logD,[4],3.9
O[C@]1(C(F)(F)F)CCCC[C@H]1Nc1ccc(Cl)c(F)c1,Activity,[3],Non-Toxic
same,IC50,[2],0.2 µM
O[C@]1(C(F)(F)F)CCCC[C@H]1Nc1ccc(F)cn1,Activity,[3],Non-Toxic
same,IC50,[2],6.3 µM
O[C@]1(C(F)(F)F)CCCC[C@H]1Nc1ccc(Cl)c(Cl)c1,Activity,[3],Non-Toxic
same,IC50,[2],0.65 µM
same,logD,[4],3.8
O[C@]1(C(F)(F)F)CCCC[C@H]1Nc1ccc(F)c(Cl)c1,Activity,[3],Non-Toxic
same,IC50,[2],0.68 µM
same,logD,[4],3.4
O[C@]1(C(F)(F)F)CCCC[C@H]1Cc1ccncc1,IC50,[2],5.3 µM
O[C@]1(C(F)(F)F)CCCC[C@H]1Cc1cncc(Cl)c1,IC50,[2],> 25 µM
O[C@]1(C(F)(F)F)CCCC[C@H]1Cc1csc(Cl)c1,IC50,[2],0.13 µM
same,logD,[4],4.3
O[C@@]1(C(F)(F)F)CCCC[C@@H]1Cc1ccc(F)cc1,logD,[4],3.8
C[C@@H](C(=O)Nc1ccnc(-c2cnc(N3CCC[C@H]3C(F)(F)F)nc2)n1)n1cnc2c1c(=O)n(C)c(=O)n2C,IC50,[1],0.064 µM
O[C@]1(C(F)(F)F)CCCC[C@H]1Oc1ccc(F)cc1,IC50,[2],0.12 µM
same,logD,[4],3.5
O[C@]1(C(F)(F)F)CCCC[C@H]1Cc1ccc(Cl)nc1,IC50,[2],2.4 µM
same,logD,[4],3
O[C@]1(C(F)(F)F)CCCC[C@H]1Cc1ncc(Cl)s1,IC50,[2],1.2 µM
NCC1(CC(=O)O)CCCCC1,Activity,Rattus norvegicus [5],Tde
CC1(C)CCCC(O)(C(F)(F)F)C1Cc1cccc(C#N)c1 (mixture of isomers),IC50,[6],5.55 µM
same,IC50,[2],13 µM
CC1(C)CCCC(O)(C(F)(F)F)C1Cc1cccc(F)c1 (mixture of isomers),IC50,[6],0.75 µM
same,IC50,[2],3.8 µM
Cc1ccc(CC2C(C)(C)CCCC2(O)C(F)(F)F)cc1 (mixture of isomers),IC50,[6],1.27 µM
same,IC50,[2],> 12.5 µM
CC1(C)CCCC(O)(C(F)(F)F)C1Cc1ccc(Cl)cc1 (mixture of isomers),IC50,[6],0.34 µM
same,IC50,[2],11.5 µM
CC1(C)CCCC(O)(C(F)(F)F)C1Cc1ccc(C#N)cc1 (mixture of isomers),IC50,[6],0.39 µM
same,IC50,[2],7.57 µM
CC1(C)CCCC(O)(C(F)(F)F)C1Cc1ccc(F)cc1F (mixture of isomers),IC50,[6],1 µM
same,IC50,[2],> 10 µM
COc1ccc(CC2C(C)(C)CCCC2(O)C(F)(F)F)cc1 (mixture of isomers),IC50,[6],> 12.5 µM
same,IC50,[2],> 12.5 µM
COCCN(c1ccc(F)cc1)[C@@H]1CCCC[C@]1(O)C(F)(F)F (racemic),IC50,[2],3.8 µM
same,logD,[4],3.8
O[C@]1(C(F)(F)F)CCCC[C@H]1Nc1ccccc1 (racemic),IC50,[2],2.3 µM
N#Cc1ccc(NC2CCCCC2(O)C(F)(F)F)cc1C(F)(F)F (racemic),Activity,[3],Non-Toxic
same,IC50,[6],19 µM
same,IC50,[2],> 25 µM
OC(F)(F)[C@@]1(O)CCCC[C@H]1Cc1c[nH]c2ccccc12 (racemic),logD,[4],3.3
O[C@]1(C(F)(F)F)CCCC[C@H]1Nc1ccc(F)cc1 [BAY-390],Activity,Rattus norvegicus [7],Active
same,Activity,[3],Non-Toxic
same,IC50,[1],0.035 µM
same,Cp(f),Plasma [8],35 nM
same,Cp(f),Plasma [9],7 nM
same,Cp(f),Plasma [10],115 nM
same,Activity,Rattus norvegicus [11],Active
same,Stability,[12],Stable
same,fraction unbound,[13],0.06
same,logD,[4],3
same,Activity,Rattus norvegicus [14],Active
same,permeability,[15],29.3 ×10⁻⁶ cm/s
same,Cp(f),Plasma [16],10 nM
same,Ratio,[17],0.6
same,Activity,Rattus norvegicus [18],Active
same,solubility,[19],56 µg/mL
same,unbound brain concentration,[20],61 nM
same,fraction unbound,[21],0.081
same,fraction unbound,[22],0.097
same,Activity,Rattus norvegicus [23],inactive
same,Activity,Rattus norvegicus [24],Active
same,Cp(f),Plasma [25],201 nM
same,fraction unbound,[26],0.12
same,Cp(f),Plasma [27],115 nM
same,CL,[28],40 mL/min/kg
same,Activity,Rattus norvegicus [29],Active
same,Cp(f),Plasma [30],10 nM
same,unbound brain concentration,[31],33 nM
same,Cp(f),Plasma [32],103 nM
COc1cc(N[C@@H]2CCCC[C@]2(O)C(F)(F)F)ccc1F [BAY-9897],Activity,[3],Non-Toxic
same,IC50,[6],> 25 µM
same,IC50,[2],> 25 µM
